In PubChem BioAssay:
Active and inactive are the calls of the source.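 How the source made its calls, unless noted: active means viability loss from added drug above about 55%, and viability with drug at most 40%, in both replicates (limit read from the data, passing the limit was not always enough); inconclusive means both conditions met in only one replicate; inactive means neither replicate meets both conditions.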

Legend:
[1] = reducers of endogenous Her2 protein level, primary screen, SKBR3 breast tumor cells, AlphaScreen, ATP viability (AID 461;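 active means Her2 level under about 52% in both replicate screens, with viability over 70% of control, limit read from the data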;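 on Her2 level: lower value means less Her2 protein in the cells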;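 on viability: percent of carrier control wells set as 100% viability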); conditions: 18-24 h, measured here: SKBR3 viability, ATP luminescence, at 10 µM
[2] = target: Receptor tyrosine-protein kinase erbB-2 (Homo sapiens) (UniProt P04626); test: as above; conditions: 18-24 h, at 10 µM, stronger effect = lower value
[3] = SK-BR-3 cell growth inhibitors, pilot screen, 24 h, human (AID 572;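 active means viability at or below 10% of carrier control in both of two separate runs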;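 further: compound exposure lasted between 18 and 24 h rather than exactly 24 h; 100% = carrier-treated control wells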); conditions: SK-BR-3 viability, CellTiter-Glo luminescence, at 10 µM, stronger effect = lower value
[4] = HUVEC growth inhibition – cell-based, human, primary screen (AID 575;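 active means viability at or below 30% in both replicate assays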;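 further: 100% = median of untreated cell wells with 0.1% DMSO on each plate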); conditions: HUVEC proliferation, CellTiter-Glo luminescence, 72 h; at 10 µM; stronger effect = lower value
Summary of the method: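 System: primary human umbilical vein endothelial cells; Quantity: 1250 endothelial cells in each well; Buffer or medium: supplemented EBM, 2% fetal bovine serum; Doses: one dose, 10 µM final, 0.1% DMSO; Incubation: 72 h compound incubation; Technique: ATP-based CellTiter-Glo luminescent read; Evaluation: percent of median DMSO-control luminescence; Controls: vehicle and MePR control wells.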

[5] = growth inhibitors of H69AR lung tumor, primary screen, human, duplicate replicates (AID 580;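 active means viability at or under a set limit in both replicates, limit being median viability minus 3 SD, cut at about 48% in these data, passing the limit was not always enough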;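 further: 100% = mean luminescence of untreated wells and 0% = no signal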); conditions: H69AR lung tumor cells viability, ATP luminescence, 72 h; at 10 µM; stronger effect = lower value
[6] = reversal of MRP1-mediated doxorubicin resistance, pilot screen, H69AR cells, doxorubicin co-treatment (AID 601); conditions: CellTiter-Glo, 72 h, at 10 µM; for differential viability (reversal): stronger effect = higher value
[7] = 384-well plate pilot, post-Golgi transport modulator project, inhibition of yeast transport mutant growth (AID 636; in the data active means inhibition above about 31%); conditions: absorbance 615 nm, about 18 h, stronger effect = higher value
[8] = growth suppression of yeast trafficking mutant, preliminary HTS, modulators of trafficking downstream of Golgi apparatus project, 1536-format plate, OD 615 nm (AID 637; in the data active means inhibition above about 30%); conditions: yeast transport mutant growth, absorbance 615 nm, 18 h; stronger effect = higher value
[9] = H69AR cells + 2 uM doxorubicin, measured here: viability with 2 uM doxorubicin, stronger effect = lower value
[10] = H69AR cells, compound alone cytotoxicity

Sequence of Receptor tyrosine-protein kinase erbB-2 (Homo sapiens) (P04626 whole entry, looked up): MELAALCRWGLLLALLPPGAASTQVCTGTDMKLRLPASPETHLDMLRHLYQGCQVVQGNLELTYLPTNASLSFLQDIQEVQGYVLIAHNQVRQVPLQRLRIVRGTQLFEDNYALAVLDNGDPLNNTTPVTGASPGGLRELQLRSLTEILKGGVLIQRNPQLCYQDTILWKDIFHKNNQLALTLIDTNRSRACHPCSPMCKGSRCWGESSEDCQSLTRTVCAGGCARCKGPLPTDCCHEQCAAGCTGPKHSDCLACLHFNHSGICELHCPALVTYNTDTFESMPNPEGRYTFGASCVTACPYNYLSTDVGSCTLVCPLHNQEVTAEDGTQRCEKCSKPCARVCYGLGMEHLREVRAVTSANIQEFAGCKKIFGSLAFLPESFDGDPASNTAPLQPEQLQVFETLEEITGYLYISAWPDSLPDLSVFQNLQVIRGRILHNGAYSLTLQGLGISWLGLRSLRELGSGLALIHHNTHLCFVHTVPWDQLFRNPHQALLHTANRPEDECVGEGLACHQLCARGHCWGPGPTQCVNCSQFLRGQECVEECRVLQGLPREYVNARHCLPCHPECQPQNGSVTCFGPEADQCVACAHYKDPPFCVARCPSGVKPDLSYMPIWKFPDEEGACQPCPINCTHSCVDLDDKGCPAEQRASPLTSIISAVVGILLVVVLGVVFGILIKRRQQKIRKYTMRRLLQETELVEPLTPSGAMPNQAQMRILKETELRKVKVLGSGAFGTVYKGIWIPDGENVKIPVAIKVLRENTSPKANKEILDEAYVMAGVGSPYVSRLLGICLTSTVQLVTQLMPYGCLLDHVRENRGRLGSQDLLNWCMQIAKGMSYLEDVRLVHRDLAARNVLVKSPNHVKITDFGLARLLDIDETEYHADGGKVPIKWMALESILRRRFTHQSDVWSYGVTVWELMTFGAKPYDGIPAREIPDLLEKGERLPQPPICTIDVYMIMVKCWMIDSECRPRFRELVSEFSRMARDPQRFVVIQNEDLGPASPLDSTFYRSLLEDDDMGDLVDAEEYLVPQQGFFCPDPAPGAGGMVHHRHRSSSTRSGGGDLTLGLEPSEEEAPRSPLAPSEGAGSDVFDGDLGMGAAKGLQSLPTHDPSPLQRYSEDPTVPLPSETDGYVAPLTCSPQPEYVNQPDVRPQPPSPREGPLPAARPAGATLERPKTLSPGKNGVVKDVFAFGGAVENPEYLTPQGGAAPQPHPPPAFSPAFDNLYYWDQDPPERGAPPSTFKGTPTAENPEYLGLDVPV

| SMILES | viability [1] [%] | Her2 level [2] | viability [3] | viability [4] | viability [5] | differential viability (reversal) ([6]; H69AR cells + 2 uM doxorubicin) | viability [6, 9] [%] | viability [6, 10] [%] | inhibition [7] | inhibition [8] |
| --- | --- | --- | --- | --- | --- | --- | --- | --- | --- | --- |
| Cc1ccc(-c2nc3cc(N)ccc3o2)cc1 | 104 | 115% (inactive) | 104% (inactive) | 72.6% (inactive) | 79.9% (inactive) | -1.81% (inactive) | 81.7 | 79.9 | -2.82% (inactive) | -2.17% (inactive) |
| CS(=O)(=O)NCc1nnc(SCC(=O)NC2CCCCC2)n1-c1ccc(F)cc1 | 98.5 | 100% (inactive) | 98.5% (inactive) | 102% (inactive) | 97.6% (inactive) | 9.24% (inactive) | 88.4 | 97.6 | -6.18% (inactive) | 12.3% (inactive) |
| CC(C)N(O)C(=O)NC(C)(C)C | 110 | 99% (inactive) | 110% (inactive) | 97.8% (inactive) | 93.8% (inactive) | -5.12% (inactive) | 98.9 | 93.8 | -2.8% (inactive) | 5% (inactive) |
| CCn1c(SCC(=O)Nc2ccccc2F)nc2c(c1=O)SC(C)C2 (stereo not given) | 116 | 86.5% (inactive) | 116% (inactive) | 96.4% (inactive) | 95.3% (inactive) | 11.5% (inactive) | 83.8 | 95.3 | -6.03% (inactive) | 2.54% (inactive) |
| CC1(C)CC(=O)C(C=NCc2ccc3c(c2)OCO3)=C(O)C1 | 104 | 95.5% (inactive) | 104% (inactive) | 96.6% (inactive) | 91.3% (inactive) | 5% (inactive) | 86.3 | 91.3 | 0.65% (inactive) | -4.92% (inactive) |
| CCOC(=O)c1cccc(NC(=O)CSc2nc3cccnc3n2C)c1 | 86.5 | 94.5% (inactive) | 86.5% (inactive) | 71.4% (inactive) | 93.2% (inactive) | -1.5% (inactive) | 94.7 | 93.2 | -5.14% (inactive) | 1.8% (inactive) |
| Nn1cc(-c2ccccc2)nc1SCC(=O)N1CCN(S(=O)(=O)c2ccccc2)CC1 | 77 | 96% (inactive) | 77% (inactive) | 90.5% (inactive) | 101% (inactive) | -0.4% (inactive) | 102 | 101 | 0.91% (inactive) | -6.56% (inactive) |
| O=C(NCc1ccc2c(c1)OCO2)c1ccc(NS(=O)(=O)c2ccc3c(c2)OCCO3)cc1 | 102 | 84.5% (inactive) | 102% (inactive) | 85.2% (inactive) | 106% (inactive) | 15.4% (inactive) | 90.9 | 106 | -8.11% (inactive) | -3.65% (inactive) |
| COC(=O)c1[nH]c(C)c(/C(O)=C2\C(=O)C(=O)N(CCN(C)C)C2c2ccccc2OC)c1C (stereo not given) | 88 | 114% (inactive) | 88% (inactive) | 79% (inactive) | 84.3% (inactive) | 1.34% (inactive) | 82.9 | 84.3 | -6.89% (inactive) | -1.5% (inactive) |
| COc1ccc(N2CCN(C(=O)CCNS(=O)(=O)c3ccc(Br)s3)CC2)cc1 | 64 | 91.5% (inactive) | 64% (inactive) | 80.1% (inactive) | 88.7% (inactive) | -3.66% (inactive) | 92.3 | 88.7 | -4.55% (inactive) | 6.72% (inactive) |
| Cc1c(C)c2cc(Cl)c(O)c(CN3CCCCC3)c2oc1=O | 97.5 | 112% (inactive) | 97.5% (inactive) | 102% (inactive) | 99% (inactive) | 3.51% (inactive) | 95.5 | 99 | 1.18% (inactive) | 5.57% (inactive) |
| CCOC(=O)CSc1nc2cc(C(=O)N3CCC(C(N)=O)CC3)ccc2c(=O)n1-c1ccccc1 | 98 | 95% (inactive) | 98% (inactive) | 76.5% (inactive) | 100% (inactive) | 7.63% (inactive) | 92.4 | 100 | -3.95% (inactive) | -4.17% (inactive) |
| Cc1cccc(NC(=O)c2cnc3sccn3c2=O)n1 | 99 | 98.5% (inactive) | 99% (inactive) | 95.8% (inactive) | 100% (inactive) | 8.25% (inactive) | 92.2 | 100 | 0.13% (inactive) | 2.83% (inactive) |
| O=C1c2ccccc2C(=O)N1OCc1ccccc1 | 95.5 | 91.5% (inactive) | 95.5% (inactive) | 101% (inactive) | 92.2% (inactive) | -0.76% (inactive) | 92.9 | 92.2 | -6.18% (inactive) | 3.93% (inactive) |
| O=C(CSc1nnc(SCc2ccc(Cl)cc2)s1)N1CCN(C(=O)c2ccco2)CC1 | 80.5 | 93% (inactive) | 80.5% (inactive) | 70.3% (inactive) | 100% (inactive) | 10.9% (inactive) | 89.2 | 100 | -8.36% (inactive) | -5.56% (inactive) |
| O=C(CCSc1ccccc1)Nc1ccc(S(=O)(=O)N2CCOCC2)cc1 | 102 | 83.5% (inactive) | 102% (inactive) | 81.2% (inactive) | 104% (inactive) | 12.5% (inactive) | 91.6 | 104 | -9.18% (inactive) | -1.27% (inactive) |
| Cc1nnc(SCC(=O)NC(C)(C)C)n1CCc1ccccc1 | 93.5 | 92.5% (inactive) | 93.5% (inactive) | 105% (inactive) | 95.6% (inactive) | 4.22% (inactive) | 91.4 | 95.6 | -6.53% (inactive) | 5.65% (inactive) |
| CCN1CCN(C(=O)c2cc3c(=O)n(C)c4ccccc4c3n2C)CC1 | 110 | 94% (inactive) | 110% (inactive) | 88.2% (inactive) | 77.6% (inactive) | -9.27% (inactive) | 86.9 | 77.6 | 0.4% (inactive) | -1.33% (inactive) |
| O=C(CSc1nnc(-c2cccs2)o1)NCC1CN(Cc2ccccc2)CCO1 (stereo not given) | 99.5 | 90.5% (inactive) | 99.5% (inactive) | 106% (inactive) | 85.1% (inactive) | -13.7% (inactive) | 98.8 | 85.1 | -1.69% (inactive) | -1.9% (inactive) |
| O=C(CN(Cc1cccs1)C(=O)CNS(=O)(=O)c1ccccc1)NCc1ccco1 | 98 | 96.5% (inactive) | 98% (inactive) | 101% (inactive) | 101% (inactive) | 12.7% (inactive) | 88 | 101 | 0.13% (inactive) | -3.33% (inactive) |
| CC(CCc1ccccc1)NC(=O)c1ccc(Br)o1 (stereo not given) | 110 | 86% (inactive) | 110% (inactive) | 88.5% (inactive) | 93.5% (inactive) | 9.45% (inactive) | 84 | 93.5 | -4.93% (inactive) | 0.63% (inactive) |
| COc1ccc(CNC(=O)C(c2ccco2)N(Cc2cccs2)C(=O)Cc2cccs2)cc1 (stereo not given) | 96.5 | 86.5% (inactive) | 96.5% (inactive) | 67.5% (inactive) | 72.5% (inactive) | 8.17% (inactive) | 64.3 | 72.5 | -1.95% (inactive) | -4.29% (inactive) |
| c1cc2c(cc1C1=Nn3c(nnc3C3CCCCC3)SC1)OCO2 | 133 | 108% (inactive) | 133% (inactive) | 64.8% (inactive) | 9.93% (active) | -67.4% (inactive) | 77.3 | 9.93 | -1.84% (inactive) | 3.06% (inactive) |
| COc1cccc(-n2nnc3c(=O)n(Cc4cccc(F)c4)cnc32)c1 | 96.5 | 104% (inactive) | 96.5% (inactive) | 91.7% (inactive) | 99.9% (inactive) | 5.36% (inactive) | 94.6 | 99.9 | -2.7% (inactive) | 16.8% (inactive) |
| Cc1nc2sc(C(c3cccc(F)c3)N3CCC(C)CC3)c(O)n2n1 (stereo not given) | 88 | 77% (inactive) | 88% (inactive) | 101% (inactive) | 96.3% (inactive) | 9.65% (inactive) | 86.7 | 96.3 | -6.71% (inactive) | 1.75% (inactive) |
| CCC(C)(C(=O)NC1CCCC1)N(Cc1cccs1)C(=O)Cc1cccs1 (stereo not given) | 122 | 93% (inactive) | 122% (inactive) | 103% (inactive) | 96.8% (inactive) | 15.6% (inactive) | 81.3 | 96.8 | -7.53% (inactive) | -0.63% (inactive) |
| O=C(CSc1nc2ccccc2nc1SCC(=O)N1CCOCC1)N1CCOCC1 | 100 | 98% (inactive) | 100% (inactive) | 110% (inactive) | 95.7% (inactive) | 1.15% (inactive) | 94.5 | 95.7 | -1.03% (inactive) | 0.17% (inactive) |
| Cc1ccc(N(Cc2ccco2)C(=O)c2cccc(S(=O)(=O)N(C)C)c2)cc1 | 97.5 | 104% (inactive) | 97.5% (inactive) | 88.4% (inactive) | 96.7% (inactive) | -2.84% (inactive) | 99.6 | 96.7 | 0.53% (inactive) | -1% (inactive) |
| Cc1nn(-c2ccccc2)c2c1C(=O)NC(=O)C(C)(C)C2 | 96.5 | 88.5% (inactive) | 96.5% (inactive) | 105% (inactive) | 97.3% (inactive) | 16.2% (inactive) | 81.1 | 97.3 | -4.08% (inactive) | -1.27% (inactive) |
